In ChEMBL document CHEMBL1140193, “Synthesis and anti-inflammatory evaluation of methylene bridged benzofuranyl imidazo[2,1-b][1,3,4]thiadiazoles” (Eur J Med Chem, 2008):

Key:
Rattus norvegicus [1] = assay: Toxicity in Wistar albino rat assessed as induction of convulsions and tremors up to 3 g/kg, po after 8 hrs; format: organism-based; conditions: in vivo, 3000 mg/kg
In short: (§1)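 Acute toxicity: albino rats of either sex in groups of six, oral doses from 100 up to 3000 mg kg^-1. Rats observed continuously for 8 h for changes in motor activity, ataxia, tremors, convulsions, sedation and lacrimation. Ulceration and haemorrhagic spots also inspected.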

Rattus norvegicus [2] = assay: Toxicity in Wistar albino rat assessed as induction of gastric ulceration up to 3 g/kg, po after 8 hrs; format: organism-based, Stomach; conditions: in vivo, 3000 mg/kg; in short: as §1
Rattus norvegicus [3] = assay: Analgesic activity in Wistar albino rat […] assessed as reaction time for tail withdrawal at 100 mg/kg, po after 120 mins by tail flick method; format: functional
In short: (§2)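 Rat tail-flick test: latency for the rat to withdraw its tail from hot water at 55 ± 0.5 °C. Drugs given orally. Reaction time in seconds read at 60, 90, 120 and 300 min after dosing. Treated animals compared with control and with a nimesulide standard. Wistar albino rats, 150-200 g, either sex; food withdrawn 12 h before and during testing.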

Rattus norvegicus [4] = assay: Toxicity in Wistar albino rat assessed as induction of sedation up to 3 g/kg, po after 8 hrs; format: organism-based; conditions: in vivo, 3000 mg/kg; in short: as §1
Rattus norvegicus [5] = assay: Analgesic activity in Wistar albino rat […] assessed as increase in reaction time for tail withdrawal at 100 mg/kg, po after 300 mins by tail flick method; format: functional; in short: as §2
Rattus norvegicus [6] = assay: Analgesic activity in Wistar albino rat […] assessed as reaction time for tail withdrawal at 100 mg/kg, po after 300 mins by tail flick method; format: functional; in short: as §2
Rattus norvegicus [7] = assay: Antiinflammatory activity in Wistar albino rat assessed as inhibition of carrageenan-induced paw oedema at 100 mg/kg, po measured 1 hr after carrageenan challenge; format: functional
In short: (§3)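 Albino rats, 6 per group, dosed orally at 100 mg kg^-1; ibuprofen 100 mg kg^-1 as standard. One hour after dosing, 0.1 ml of 1% carrageenan with 2% gum acacia in normal saline injected subplantar into the right hind paw. Paw volume measured by plethysmometer; % inhibition versus control calculated. One-way ANOVA with Dunnett's t test.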

Rattus norvegicus [8] = assay: Antiinflammatory activity in Wistar albino rat assessed as inhibition of carrageenan-induced paw oedema at 100 mg/kg, po measured 3 hrs after carrageenan challenge; format: functional; in short: as §3
Rattus norvegicus [9] = assay: Antiinflammatory activity in Wistar albino rat assessed as inhibition of carrageenan-induced paw oedema at 100 mg/kg, po measured 4 hrs after carrageenan challenge; format: functional; in short: as §3
Rattus norvegicus [10] = assay: Toxicity in Wistar albino rat assessed as effect on motor activity up to 3 g/kg, po after 8 hrs; format: organism-based; conditions: in vivo, 3000 mg/kg; in short: as §1
Rattus norvegicus [11] = assay: Toxicity in Wistar albino rat assessed as induction of haemorrhagic spots up to 3 g/kg, po after 8 hrs; format: organism-based; conditions: in vivo, 3000 mg/kg; in short: as §1
Rattus norvegicus [12] = assay: Toxicity in Wistar albino rat assessed as mortality up to 3 g/kg, po after 24 hrs; format: organism-based; conditions: in vivo, 3000 mg/kg
In short: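 Albino rats of either sex, six per group, dosed orally from 100 up to 3000 mg kg^-1 body weight. Animals were watched continuously for 8 h for signs of acute toxicity such as altered motor activity, ataxia, tremors, convulsions, sedation and lacrimation, and were checked for mortality over a 24 h period. Food was withheld for 12 h before dosing.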

Rattus norvegicus [13] = assay: Analgesic activity in Wistar albino rat […] assessed as increase in reaction time for tail withdrawal at 100 mg/kg, po after 180 mins by tail flick method; format: functional
Rattus norvegicus [14] = assay: Antiinflammatory activity in Wistar albino rat assessed as inhibition of carrageenan-induced paw oedema at 100 mg/kg, po measured 2 hrs after carrageenan challenge; format: functional; in short: as §3
Rattus norvegicus [15] = assay: Antiinflammatory activity in Wistar albino rat assessed as inhibition of carrageenan-induced paw oedema at 100 mg/kg, po measured 0.5 hrs after carrageenan challenge; format: functional; in short: as §3
Rattus norvegicus [16] = assay: Analgesic activity in Wistar albino rat […] assessed as reaction time for tail withdrawal at 100 mg/kg, po after 180 mins by tail flick method; format: functional
Rattus norvegicus [17] = assay: Antiinflammatory activity in Wistar albino rat assessed as inhibition of carrageenan-induced paw oedema at 100 mg/kg, po measured 5 hrs after carrageenan challenge; format: functional; in short: as §3
Rattus norvegicus [18] = assay: Analgesic activity in Wistar albino rat […] assessed as reaction time for tail withdrawal at 100 mg/kg, po after 30 mins by tail flick method; format: functional
Rattus norvegicus [19] = assay: Analgesic activity in Wistar albino rat […] assessed as reaction time for tail withdrawal at 100 mg/kg, po after 60 mins by tail flick method; format: functional; in short: as §2

SMILES	Activity (Rattus norvegicus [1])	Activity (Rattus norvegicus [2])	Activity (Rattus norvegicus [3])	Activity (Rattus norvegicus [4])	Activity (Rattus norvegicus [5])	Activity (Rattus norvegicus [6])	inhibition in vivo at 100 mg/kg (Rattus norvegicus [7])	inhibition in vivo at 100 mg/kg (Rattus norvegicus [8])	inhibition in vivo at 100 mg/kg (Rattus norvegicus [9])	Activity (Rattus norvegicus [10])	Activity (Rattus norvegicus [11])	Activity (Rattus norvegicus [12])	Activity (Rattus norvegicus [13])	inhibition in vivo at 100 mg/kg (Rattus norvegicus [14])	inhibition in vivo at 100 mg/kg (Rattus norvegicus [15])	Activity (Rattus norvegicus [16])	inhibition in vivo at 100 mg/kg (Rattus norvegicus [17])	Activity (Rattus norvegicus [18])	Activity (Rattus norvegicus [19])
Cc1ccc2c(Cc3nn4c(CO)c(-c5ccc(Cl)cc5)nc4s3)coc2c1	Non-toxic	Non-toxic	5.467 s	Non-toxic	102.49%	5.433 s	14.5%	45.9%	54.3%	Non-toxic	Non-toxic	Non-toxic	165.85%	28.9%	9.61%	7.133 s	58.9%	3.65 s	4.35 s
Cc1ccc2c(Cc3nn4cc(-c5ccc([N+](=O)[O-])cc5)nc4s3)coc2c1	Non-toxic	Non-toxic	9.567 s	Non-toxic	211.21%	8.35 s	13.4%	40.9%	45.7%	Non-toxic	Non-toxic	Non-toxic	268.98%	24.3%	0%	9.9 s	49.8%	4.65 s	7.4 s
CC(C)Cc1ccc(C(C)C(=O)O)cc1 (stereo not drawn) [IBUPROFEN]	–	–	–	–	–	–	42.3%	60%	66.1%	–	–	–	–	42.9%	42.1%	–	72.9%	–	–
Cc1ccc2c(Cc3nn4c(C#N)c(-c5ccc(Cl)cc5)nc4s3)coc2c1	Non-toxic	Non-toxic	6.617 s	Non-toxic	167.12%	7.167 s	13.4%	43.4%	51.2%	Non-toxic	Non-toxic	Non-toxic	207.49%	28%	4.77%	8.25 s	53.5%	3.7 s	4.067 s
CS(=O)(=O)Nc1ccc([N+](=O)[O-])cc1Oc1ccccc1 [NIMESULIDE]	–	–	8.65 s	–	218.67%	8.55 s	–	–	–	–	–	–	260.9%	–	–	9.683 s	–	5.1 s	7.683 s
Cc1ccc2c(Cc3nn4c(CO)c(-c5ccc(Br)cc5)nc4s3)coc2c1	Non-toxic	Non-toxic	5.917 s	Non-toxic	126.12%	6.067 s	7.2%	36.6%	44.9%	Non-toxic	Non-toxic	Non-toxic	177.3%	13.1%	2.38%	7.4 s	47.3%	3.667 s	4.583 s
Cc1ccc2c(Cc3nn4cc(-c5ccc(Cl)cc5)nc4s3)coc2c1	Non-toxic	Non-toxic	8.75 s	Non-toxic	196.31%	7.95 s	13.4%	51.7%	55.9%	Non-toxic	Non-toxic	Non-toxic	259.03%	42.1%	8.38%	9.633 s	58.1%	3.483 s	4.033 s
Cc1ccc2c(Cc3nn4c(CN5CCOCC5)c(-c5ccc(Br)cc5)nc4s3)coc2c1	Non-toxic	Non-toxic	6.45 s	Non-toxic	172.08%	7.3 s	12.4%	43.4%	51.2%	Non-toxic	Non-toxic	Non-toxic	203.76%	31.7%	8.38%	8.15 s	52.7%	3.5 s	4.067 s
Cc1ccc2c(Cc3nn4c(C=O)c(-c5ccc(Br)cc5)nc4s3)coc2c1	Non-toxic	Non-toxic	6.5 s	Non-toxic	181.4%	7.55 s	12.4%	10.8%	10.2%	Non-toxic	Non-toxic	Non-toxic	238.53%	11.2%	1.15%	9.083 s	12.4%	3.983 s	4.433 s
Cc1ccc2c(Cc3nn4cc(-c5ccc(Br)cc5)nc4s3)coc2c1	Non-toxic	Non-toxic	2.583 s	Non-toxic	0%	2.683 s	10.3%	10.8%	11.1%	Non-toxic	Non-toxic	Non-toxic	0.633%	12%	6%	2.7 s	22.5%	2.65 s	2.667 s
Cc1ccc2c(Cc3nn4c(CN5CCOCC5)c(-c5ccc([N+](=O)[O-])cc5)nc4s3)coc2c1	Non-toxic	Non-toxic	8.433 s	Non-toxic	199.4%	8.033 s	5.19%	41.6%	48%	Non-toxic	Non-toxic	Non-toxic	246.62%	24.3%	3.6%	9.3 s	51.2%	3.6 s	5.933 s
Cc1ccc2c(Cc3nn4c(C=O)c(-c5ccc(Cl)cc5)nc4s3)coc2c1	Non-toxic	Non-toxic	6.667 s	Non-toxic	142.89%	6.517 s	11.4%	42.5%	47.2%	Non-toxic	Non-toxic	Non-toxic	193.21%	24.3%	3.6%	7.867 s	48.8%	3.55 s	5.35 s
